Measurements from different studies.
Compare with care: the assays were run in different laboratories.

Cc1ccc(C(=O)Nc2ccc(CN3CCN(C)CC3)c(C(F)(F)F)c2)cc1C#Cc1cnc2[nH]ncc2c1
Vd/F (human, plasma; oral, 20 mg, healthy volunteers): 8220 L

Cn1cc(Nc2nc(N)nc(-c3cccc(-n4ccc5cc(C6CC6)cc(F)c5c4=O)c3CO)n2)cn1
Vd/F (human, plasma; oral, 300 mg, single dose, fasted): 422 L

CCN1CCN(Cc2ccc(NC(=O)c3ccc(C)c(NC(=O)c4cncc(-c5cccs5)c4)c3)cc2C(F)(F)F)CC1
Cmax (mouse, plasma; intraperitoneal, 30 mg/kg, single dose): 716 ng/mL

Cl.[2H]C([2H])([2H])CC(=O)c1cnc(NC(=O)C2CC2)cc1Nc1cccc(-c2ncn(C([2H])([2H])[2H])n2)c1OC
Vd/F (human, plasma; oral, 20 mg, multiple doses, once daily, fasted): 240 L

Nc1ncn([C@H]2C[C@H](O)[C@@H](CO)O2)c(=O)n1
Cmax (female C57BL/6 mouse, plasma; intravenous, 0.4 mg/kg): 319 ng/mL

NC(=S)NN=Cc1ncccc1N
Vd/F (human, plasma; oral, 100 mg): 205 L

CC(=O)O[C@@]12CO[C@@H]1C[C@H](O)[C@@]1(C)C(=O)[C@H](O)C3=C(C)[C@@H](OC(=O)[C@H](O)[C@@H](NC(=O)OC(C)(C)C)c4ccccc4)C[C@@](O)([C@@H](OC(=O)c4ccccc4)[C@H]21)C3(C)C
Cmax (male Kunming mouse, liver; oral, 20 mg/kg): 18.9 ng/g

CNC(=O)n1ccc2cc(Oc3ccnc(NC(=O)c4ccc(C5CCN(CCO)CC5)cc4)c3)c(OCCOC)cc21
Vd/F (human, plasma; oral, 35 mg, single dose, fasted, healthy volunteers): 11800 L
